Format in all cases: functional
The test system of experiment [1] is Mus musculus. The experiment can be described thus: Evaluated for Bicuculline-induced lethality (anticonvulsant activity) when administered orally in mice. The following applies: po. In a few lines: (§1)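 Female Swiss albino CD1 mice (18-23 g), oral dosing (20 mL/kg); test compounds dissolved in dilute HCl (pH 3), reference drugs suspended in 5% gum tragacanth. Bicuculline challenge, scoring protection from seizures and from lethality. […] Weakly active agents reported as percent protected at the stated dose.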

In experiment [2] the test system is Mus musculus. The experiment can be described thus: Compound was evaluated for the sedative property by the rotarod test at 150 mg/kg. The gist of the method:
(§2)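 Motor coordination was tested on the rotorod in groups of 10 female Swiss CD1 mice (18-23 g). Drug or vehicle was given orally, test compounds in dilute HCl (pH 3), 60 min before testing.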
For orientation: Falling from the rotarod earlier than controls is read as motor impairment.

Experiment [3] deals with Mus musculus. Description: Evaluated for anticonvulsant activity when administered orally in mice by Maximal electroshock (MES). Conditions: po. In a few lines: (§3)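 Female Swiss CD1 mice (18-23 g), groups of 10, were dosed orally at 20 mL/kg. Test compounds were given in dilute HCl (pH 3) and references in 5% gum tragacanth, 60 min before a 60-V alternating current for 0.3 s through corneal electrodes. Protection meant abolition of the hindlimb tonic extensor component.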

Experiment [4] has as its system Mus musculus. Description: Compound was evaluated for the sedative property by the rotarod test at 20 mg/kg. In a few lines:
as §2

Experiment [5] has as its system Mus musculus. The experiment can be described thus: Evaluated for Bicuculline-induced seizures (anticonvulsant activity) when administered orally in mice. Conditions: po. In a few lines: (§4)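 Female Swiss CD1 mice (18-23 g) were dosed orally at 20 mL/kg, test compounds in dilute HCl (pH 3) and references in gum tragacanth. Protection against bicuculline- or pentylenetetrazole-induced clonic/tonic seizures and lethality was scored.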

Experiment [6] has as its system Mus musculus. Description: Compound was evaluated for Bicuculline-induced lethality (anticonvulsant activity) when administered 250 mg/kg orally in mice. The following applies: route oral. The gist of the method:
as §1

Experiment [7] concerns Mus musculus. The experiment can be described thus: Compound was evaluated for Bicuculline-induced seizures (anticonvulsant activity) when administered 250 mg/kg orally in mice. The following applies: route oral. The gist of the method: as §4
For experiment [8], the system named is Mus musculus. Description: Compound was evaluated for the sedative property by the rotarod test at 250 mg/kg. The gist of the method:
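Rotorod motor-coordination test in female Swiss albino CD1 mice (18-23 g). Groups of 10 mice dosed with test drug or vehicle 60 min before testing; test compounds dissolved in dilute HCl (pH 3).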

Experiment [9] deals with Mus musculus. Description: Compound was evaluated for anticonvulsant activity when administered 250 mg/kg orally in mice Maximal electroshock (MES). Conditions: route oral. The gist of the method:
as §3

The test system of experiment [10] is Mus musculus. Description: Anticonvulsant activity when administered 100 mg/kg orally in mice Maximal electroshock (MES). The following applies: route oral. The gist of the method:
as §3
In general terms: Protection in the maximal electroshock model is a classic sign of anticonvulsant action.

The subject of experiment [11] is Mus musculus. The experiment can be described thus: Evaluated for Bicuculline-induced seizures (anticonvulsant activity) when administered at 100 mg/kg orally in mice. The following applies: route oral. The gist of the method: as §4
The test system of experiment [12] is Mus musculus. The experiment can be described thus: Compound was evaluated for anticonvulsant activity when administered 10 mg/kg orally in mice Maximal electroshock (MES). The following applies: route oral. In a few lines:
as §3

The subject of experiment [13] is Mus musculus. The experiment can be described thus: Compound was evaluated for the sedative property by the rotarod test at 10 mg/kg. The gist of the method: as §2
In experiment [14] the test system is Mus musculus. The experiment can be described thus: Compound was evaluated for Bicuculline-induced seizures (anticonvulsant activity) when administered 10 mg/kg orally in mice. The following applies: route oral. The gist of the method:
as §1

Experiment [15] relates to Mus musculus. The experiment can be described thus: Compound was evaluated for anticonvulsant activity when administered 1 mg/kg orally in mice Maximal electroshock (MES). The following applies: route oral. The gist of the method:
as §3

Experiment [16] deals with Mus musculus. Description: Compound was evaluated for Bicuculline-induced seizures (anticonvulsant activity) when administered 1 mg/kg orally in mice. Conditions: route oral. In a few lines:
as §1

The test system of experiment [17] is Mus musculus. Description: Compound was evaluated for the sedative property by the rotarod test at 1 mg/kg. The gist of the method: as §2
Experiment [18] concerns Mus musculus. The experiment can be described thus: Anticonvulsant activity in tonic seizures when administered orally in mice. Conditions: po.
A further experiment is filed under the species Papio hamadryas. The experiment can be described thus: Antagonist activity to generalized seizures Photically induced seizures in senegalese Papio papio baboons. In a few lines:
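Naturally photosensitive baboons of both sexes (4-7 kg) were dosed orally, test compounds in dilute HCl (pH 3) and references in 5% gum tragacanth, at 4 mL/kg. They were photically stimulated at hourly intervals afterwards, and the myoclonic response was graded after Killam. Threshold active dose is the first dose that protected at least two of four animals for at least 2 h.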

Experiment [19] concerns Mus musculus. The experiment can be described thus: Anticonvulsant activity in Maximal electroshock (MES) when administered orally in mice. The following applies: po. The gist of the method: as §3
Another experiment is filed under the species Rattus norvegicus. Description: Antagonist activity to generalized seizures kindled amygdaloid seizures in rats. In a few lines:
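Male Sprague-Dawley rats (200-500 g), groups of 10, carried platinum electrodes in the right basolateral amygdala. They counted as kindled after stage-5 seizures on 3 consecutive days at 30-90 μA. A control stimulation was followed by an oral dose (5 mL/kg) and restimulation 1 h later. After-discharge duration and Racine seizure stage were compared with vehicle.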

For experiment [20], the species on record is Mus musculus. The experiment can be described thus: Sedative properties by the rotarod test. In a few lines:
as §2

Experiment [21] has as its system Mus musculus. The experiment can be described thus: Anticonvulsant activity in Clonic seizures when administered orally in mice. The following applies: po. The gist of the method:
as §4

Experiment [22] has as its system Mus musculus. Description: Compound was evaluated for Bicuculline-induced seizures (anticonvulsant activity)when administered orally in mice. Conditions: po. The gist of the method:
as §1

Experiment [23] concerns Mus musculus. The experiment can be described thus: Compound was evaluated for the sedative properties by the rotarod test when 100 mg/Kg was administered in mice. In a few lines:
as §2

The subject of experiment [24] is Mus musculus. Description: Compound was evaluated for Bicuculline-induced lethality (anticonvulsant activity) when administered 20 mg/Kg orally in mice. The gist of the method:
as §1

What is called ED50 is the dose at which the effect has come halfway, by size or by number of responders.

In the case of `OC1CCN(c2ccc(-c3cc(Cl)ccc3Cl)nn2)CC1`, the ED50 in the experiment on Mus musculus [1] came out at 101 mg/kg. Also, the Protected with Mus musculus [2] is on record as 10%.
For `O=C1CCN(c2ccc(-c3ccc(Cl)cc3Cl)nn2)CC1`, the ED50 in the experiment on Mus musculus [3] came out at 5 mg/kg; in the experiment with Mus musculus [1], 7 mg/kg; in the experiment with Mus musculus [5] it was 7.3 mg/kg. For the same molecule, the Protected in the experiment with Mus musculus [4] is given as 50%.
For `Oc1ccc(-c2ccc(N3CCC(O)CC3)nn2)cc1`, the Protected turned out to be 10% with Mus musculus [6], 0% with Mus musculus [7], 10% in the experiment with Mus musculus [8] and 25% in the experiment with Mus musculus [9].
As for `Oc1ccccc1-c1ccc(N2CCC(O)CC2)nn1`, the Protected with Mus musculus [8], with Mus musculus [10] and with Mus musculus [11] was 0% in each case.
On to `OC1CCN(c2ccc(-c3ccccn3)nn2)CC1`, for which the Protected with Mus musculus [12] was 0%; with Mus musculus [13] it was 20%; in the experiment with Mus musculus [14], 0%.
Consider `CN(C)C(=O)OC1CCN(c2ccc(-c3ccc(Cl)cc3Cl)nn2)CC1`, for which the Protected amounted to 66% in the experiment with Mus musculus [15], 30% with Mus musculus [16] and 20% in the experiment with Mus musculus [17].
Take `NC(=O)N1c2ccccc2C=Cc2ccccc21` [CARBAMAZEPINE]: the ED50 with Mus musculus [18] was 21 mg/kg; with Mus musculus [19] it was 21 mg/kg; in the experiment with Mus musculus [1] it was 16 mg/kg; in the experiment filed under Mus musculus [20] it was 95 mg/kg; in the experiment with Mus musculus [5], 29 mg/kg; with Mus musculus [21], > 100 mg/kg. Moreover, the figures for the Threshold active dose in the experiment listed under Papio hamadryas and in the experiment filed under Rattus norvegicus were 100 mg/kg and 10 mg/kg, respectively.
On to `OC1CCN(c2ccc(-c3ccc(Cl)cc3Cl)nn2)CC1` [ENDIXAPRINE], for which the ED50 with Mus musculus [18] is 11 mg/kg; in the experiment with Mus musculus [19], 14 mg/kg; in the experiment with Mus musculus [1], 8.5 mg/kg; in the experiment filed under Mus musculus [20], 34 mg/kg; in the experiment on Mus musculus [5] it was 8.5 mg/kg; with Mus musculus [21], 18 mg/kg. Besides, the Threshold active dose stood at 50 mg/kg in the experiment listed under Papio hamadryas and 20 mg/kg in the experiment filed under Rattus norvegicus.
As for `CCC1(c2ccccc2)C(=O)NC(=O)NC1=O` [PHENOBARBITAL], the ED50 in the experiment with Mus musculus [22] was 5.8 mg/kg; in the experiment with Mus musculus [18], 7 mg/kg; with Mus musculus [19] it was 5.4 mg/kg; in the experiment with Mus musculus [1], 5.2 mg/kg; in the experiment filed under Mus musculus [20], 61 mg/kg; with Mus musculus [21], 15 mg/kg. The Threshold active dose in the experiment filed under Papio hamadryas worked out at 5 mg/kg; in the experiment filed under Rattus norvegicus, 20 mg/kg.
`O=C1NC(=O)C(c2ccccc2)(c2ccccc2)N1` [PHENYTOIN]: the ED50 is 11 mg/kg with Mus musculus [22], 7 mg/kg with Mus musculus [18], 23 mg/kg in the experiment with Mus musculus [19] and > 80 mg/kg in the experiment with Mus musculus [21]. Further, the Threshold active dose was 50 mg/kg in the experiment filed under Papio hamadryas and 20 mg/kg in the experiment filed under Rattus norvegicus. Further, the values for the Protected with Mus musculus [23] and with Mus musculus [24] were 30% and 25%, respectively.
For `CCCC(CCC)C(=O)[O-].[Na+]` [VALPROATE SODIUM], the ED50 worked out at 201 mg/kg in the experiment on Mus musculus [18]; 324 mg/kg in the experiment with Mus musculus [19]; 246 mg/kg in the experiment with Mus musculus [1]; 406 mg/kg in the experiment filed under Mus musculus [20]; 274 mg/kg in the experiment with Mus musculus [5]; 363 mg/kg in the experiment with Mus musculus [21]. For the same molecule, the Threshold active dose in the experiment filed under Papio hamadryas was 300 mg/kg; in the experiment listed under Rattus norvegicus it was 200 mg/kg.

The values are drawn from ChEMBL document CHEMBL1123469, “Synthesis and activity of 6-aryl-3-(hydroxypolymethyleneamino)pyridazines in animal models of epilepsy” (1986).
